Series [1] is described as follows: Half life in human liver microsomes. In kind it is ADME, Microsome.
For series [2], the target named is Dual specificity mitogen-activated protein kinase kinase 1 (Homo sapiens, UniProt Q02750). Nature of the series: Inhibition of MEK1 by cascade assay method. In short, it runs like this:
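Cascade format, compounds serially diluted in DMSO, then in 50 mM HEPES pH 7.3, 10 mM NaCl, 10 mM MgCl2, 0.01% Brij35, 1 mM DTT. Reaction started with 1 nM MEK1 and 400 µM ATP (also run at 10 µM). Product read by IMAP fluorescence polarization. IC50 fitted with standard models.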

The next series has as its system COLO 205. The experiment in a line: Cytotoxicity against human COLO205 cells expressing b-Raf V600E mutant after 72 hrs by MTS assay. The format is functional, cell-based. As to conditions: COLO 205, 72 h. In short, it runs like this:
(§1)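 Human BRAF(V600E) line seeded at 3000–10,000 cells per 96 well, allowed 16 h at 37 °C in humidified 5% CO2. Then exposed 72 h to an eleven-point compound dilution in duplicate. NADH measured by MTS tetrazolium conversion, read at OD 490 nm. EC50 taken from compound concentration vs total NADH.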

Series [3] is described as follows: Half life in rat liver microsomes. The format is ADME, Microsome. (In general: Liver microsomes are a subcellular fraction often used to study metabolism.)
The target in series [4] is Angiopoietin-1 receptor (Homo sapiens) (UniProt Q02763). Nature of the series: Inhibition of Tie2 at 10 uM.
A further series has as its system A-375. Nature of the series: Cytotoxicity against human A375 cells expressing b-Raf V600E mutant after 72 hrs by MTS assay. The format is functional, cell-based. As to conditions: A-375, 72 h. In outline: as §1
A general note: Tetrazolium dyes change colour on reduction, which living cells bring about.

The target in series [5] is Insulin receptor (Homo sapiens) (UniProt P06213). The experiment in a line: Inhibition of insulin receptor at 10 uM.
For series [6], the target named is RAC-gamma serine/threonine-protein kinase (Homo sapiens) (UniProt Q9Y243). Nature of the series: Inhibition of AKT3 at 10 uM.
The target of series [7] is T1, Tyrosine-protein kinase JAK3 (Homo sapiens) (UniProt P52333).
T1 sequence (whole entry): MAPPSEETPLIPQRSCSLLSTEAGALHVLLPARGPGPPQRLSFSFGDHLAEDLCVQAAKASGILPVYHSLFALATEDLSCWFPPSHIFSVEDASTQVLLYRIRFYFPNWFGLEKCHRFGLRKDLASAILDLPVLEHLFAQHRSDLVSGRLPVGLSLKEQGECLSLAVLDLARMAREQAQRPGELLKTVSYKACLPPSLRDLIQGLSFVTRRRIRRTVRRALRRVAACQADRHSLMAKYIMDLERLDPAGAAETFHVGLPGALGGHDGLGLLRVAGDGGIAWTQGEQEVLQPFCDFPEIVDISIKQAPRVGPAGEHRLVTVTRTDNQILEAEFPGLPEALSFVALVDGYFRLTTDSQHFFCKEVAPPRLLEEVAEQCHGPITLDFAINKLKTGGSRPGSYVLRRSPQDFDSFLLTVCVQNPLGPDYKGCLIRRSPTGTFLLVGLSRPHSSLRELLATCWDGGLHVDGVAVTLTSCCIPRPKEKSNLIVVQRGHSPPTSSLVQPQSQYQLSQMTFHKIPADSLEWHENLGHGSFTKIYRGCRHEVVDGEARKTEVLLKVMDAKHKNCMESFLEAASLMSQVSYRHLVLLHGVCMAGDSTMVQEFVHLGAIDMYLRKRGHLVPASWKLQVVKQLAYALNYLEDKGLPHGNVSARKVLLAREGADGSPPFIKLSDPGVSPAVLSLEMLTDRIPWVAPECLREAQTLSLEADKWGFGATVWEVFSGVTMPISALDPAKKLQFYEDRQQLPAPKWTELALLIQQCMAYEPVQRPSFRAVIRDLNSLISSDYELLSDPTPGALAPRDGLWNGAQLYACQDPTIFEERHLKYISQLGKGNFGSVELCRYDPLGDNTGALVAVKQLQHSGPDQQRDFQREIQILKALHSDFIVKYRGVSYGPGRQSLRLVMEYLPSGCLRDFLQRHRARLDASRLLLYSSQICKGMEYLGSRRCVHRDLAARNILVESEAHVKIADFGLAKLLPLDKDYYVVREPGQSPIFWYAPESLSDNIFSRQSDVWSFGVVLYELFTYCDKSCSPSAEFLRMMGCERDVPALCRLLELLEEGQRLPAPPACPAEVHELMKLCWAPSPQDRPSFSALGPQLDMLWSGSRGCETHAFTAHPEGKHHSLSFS
Nature of the series: Inhibition of JAK3 at 10 uM.

The target in series [8] is RAF proto-oncogene serine/threonine-protein kinase (Homo sapiens) (UniProt P04049). The experiment in a line: Inhibition of c-RAF at 10 uM.
Series [9] has as its target Platelet-derived growth factor receptor beta (Homo sapiens) (UniProt P09619). The experiment in a line: Inhibition of PDGFRbeta at 10 uM.
The target in series [10] is Glycogen synthase kinase-3 beta (Homo sapiens) (UniProt P49841). Nature of the series: Inhibition of GSK3-beta at 10 uM.
Glycogen synthase kinase-3 beta (Homo sapiens), sequence (P49841 whole entry, looked up): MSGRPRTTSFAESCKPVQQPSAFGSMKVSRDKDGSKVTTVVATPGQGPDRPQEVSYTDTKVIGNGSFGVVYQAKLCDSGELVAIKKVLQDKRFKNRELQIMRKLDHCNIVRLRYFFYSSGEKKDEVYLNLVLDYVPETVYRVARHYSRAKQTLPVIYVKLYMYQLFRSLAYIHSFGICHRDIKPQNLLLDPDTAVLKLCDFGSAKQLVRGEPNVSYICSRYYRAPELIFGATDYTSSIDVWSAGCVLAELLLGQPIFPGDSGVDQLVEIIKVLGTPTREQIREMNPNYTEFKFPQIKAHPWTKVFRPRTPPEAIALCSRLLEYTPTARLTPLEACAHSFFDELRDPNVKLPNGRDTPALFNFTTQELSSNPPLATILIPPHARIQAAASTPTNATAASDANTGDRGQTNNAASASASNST
The target of series [11] is Tyrosine-protein kinase SYK (Homo sapiens) (UniProt P43405). Nature of the series: Inhibition of Syk at 10 uM.
Series [12] deals with Cyclin-dependent kinase 2/cyclin A (Homo sapiens) (UniProt P24941+P20248+P78396). Nature of the series: Inhibition of CDK2/cyclinA at 10 uM. The format is protein-complex assay.
The target in series [13] is Mitogen-activated protein kinase 14 (Homo sapiens) (UniProt Q16539). Nature of the series: Inhibition of P38alpha at 10 uM.
Series [14] has as its target Proto-oncogene tyrosine-protein kinase Src (Homo sapiens) (UniProt P12931). Nature of the series: Inhibition of c-SRC at 10 uM.
Series [15] addresses Calcium/calmodulin-dependent protein kinase type 1D (Homo sapiens) (UniProt Q8IU85). The experiment in a line: Inhibition of CamK1delta at 10 uM.
Series [16] addresses 3-phosphoinositide-dependent protein kinase 1 (PDPK1) (Homo sapiens) (UniProt O15530). The experiment in a line: Inhibition of PDK1 at 10 uM.
The target of series [17] is Tyrosine-protein kinase ABL1 (Homo sapiens) (UniProt P00519). The experiment in a line: Inhibition of Abl1 at 10 uM.
Tyrosine-protein kinase ABL1 (Homo sapiens), sequence (P00519 whole entry): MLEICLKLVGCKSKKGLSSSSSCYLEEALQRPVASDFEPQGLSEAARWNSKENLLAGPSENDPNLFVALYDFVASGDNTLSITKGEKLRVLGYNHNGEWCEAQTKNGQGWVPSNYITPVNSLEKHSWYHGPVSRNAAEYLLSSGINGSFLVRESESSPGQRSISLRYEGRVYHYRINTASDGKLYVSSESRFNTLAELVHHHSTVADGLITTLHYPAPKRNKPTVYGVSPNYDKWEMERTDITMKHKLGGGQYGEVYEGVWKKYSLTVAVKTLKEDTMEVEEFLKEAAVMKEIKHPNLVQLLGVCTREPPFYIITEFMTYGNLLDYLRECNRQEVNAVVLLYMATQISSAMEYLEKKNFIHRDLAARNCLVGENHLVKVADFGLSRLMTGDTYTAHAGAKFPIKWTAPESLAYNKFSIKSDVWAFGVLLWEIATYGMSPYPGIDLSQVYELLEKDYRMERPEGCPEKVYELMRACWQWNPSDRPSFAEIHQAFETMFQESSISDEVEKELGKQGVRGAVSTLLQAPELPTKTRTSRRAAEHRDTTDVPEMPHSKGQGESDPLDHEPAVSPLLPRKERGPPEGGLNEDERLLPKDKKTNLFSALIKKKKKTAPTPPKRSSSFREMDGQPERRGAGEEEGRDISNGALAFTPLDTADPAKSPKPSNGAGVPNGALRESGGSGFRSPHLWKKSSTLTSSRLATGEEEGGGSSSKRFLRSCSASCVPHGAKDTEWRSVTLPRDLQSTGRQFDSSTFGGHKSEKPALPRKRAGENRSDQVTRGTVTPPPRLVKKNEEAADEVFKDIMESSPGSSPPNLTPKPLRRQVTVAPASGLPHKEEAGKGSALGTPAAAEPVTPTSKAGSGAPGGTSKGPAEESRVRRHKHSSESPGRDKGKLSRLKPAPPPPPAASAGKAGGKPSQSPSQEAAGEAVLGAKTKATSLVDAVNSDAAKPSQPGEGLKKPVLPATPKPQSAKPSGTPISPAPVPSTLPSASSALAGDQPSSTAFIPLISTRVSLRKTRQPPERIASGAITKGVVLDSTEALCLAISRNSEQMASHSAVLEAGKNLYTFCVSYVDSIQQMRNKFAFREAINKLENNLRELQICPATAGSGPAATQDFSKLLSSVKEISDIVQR
Series [18] concerns the target Hepatocyte growth factor receptor (Homo sapiens) (UniProt P08581). The experiment in a line: Inhibition of c-Met at 10 uM.
The target in series [19] is Epidermal growth factor receptor (Homo sapiens) (UniProt P00533). The experiment in a line: Inhibition of EGFR at 10 uM.
The target of series [20] is Protein kinase C alpha type (Homo sapiens) (UniProt P17252). Nature of the series: Inhibition of PKCalpha at 10 uM.
Series [21] addresses Serine/threonine-protein kinase PLK3 (Homo sapiens) (UniProt Q9H4B4). Nature of the series: Inhibition of PLK3 at 10 uM.

SMILES strings stand for the structures. Active and inactive are the calls of the source. No cut-off for these calls is given here. Where only a bound is given, the exact number is not on record here.

Dual specificity mitogen-activated protein kinase kinase 1, sequence (Q02750 whole entry): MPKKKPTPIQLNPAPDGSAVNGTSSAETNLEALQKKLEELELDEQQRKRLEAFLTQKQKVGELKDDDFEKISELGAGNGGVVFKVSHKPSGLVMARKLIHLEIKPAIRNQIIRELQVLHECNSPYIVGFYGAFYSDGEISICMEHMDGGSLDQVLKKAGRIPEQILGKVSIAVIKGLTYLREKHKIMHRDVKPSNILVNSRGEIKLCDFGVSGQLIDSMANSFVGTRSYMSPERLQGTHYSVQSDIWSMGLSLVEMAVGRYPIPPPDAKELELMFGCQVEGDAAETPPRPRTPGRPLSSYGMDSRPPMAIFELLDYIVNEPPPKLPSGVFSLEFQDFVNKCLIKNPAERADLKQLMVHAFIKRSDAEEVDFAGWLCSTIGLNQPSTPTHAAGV
Platelet-derived growth factor receptor beta (Homo sapiens), sequence (P09619 whole entry): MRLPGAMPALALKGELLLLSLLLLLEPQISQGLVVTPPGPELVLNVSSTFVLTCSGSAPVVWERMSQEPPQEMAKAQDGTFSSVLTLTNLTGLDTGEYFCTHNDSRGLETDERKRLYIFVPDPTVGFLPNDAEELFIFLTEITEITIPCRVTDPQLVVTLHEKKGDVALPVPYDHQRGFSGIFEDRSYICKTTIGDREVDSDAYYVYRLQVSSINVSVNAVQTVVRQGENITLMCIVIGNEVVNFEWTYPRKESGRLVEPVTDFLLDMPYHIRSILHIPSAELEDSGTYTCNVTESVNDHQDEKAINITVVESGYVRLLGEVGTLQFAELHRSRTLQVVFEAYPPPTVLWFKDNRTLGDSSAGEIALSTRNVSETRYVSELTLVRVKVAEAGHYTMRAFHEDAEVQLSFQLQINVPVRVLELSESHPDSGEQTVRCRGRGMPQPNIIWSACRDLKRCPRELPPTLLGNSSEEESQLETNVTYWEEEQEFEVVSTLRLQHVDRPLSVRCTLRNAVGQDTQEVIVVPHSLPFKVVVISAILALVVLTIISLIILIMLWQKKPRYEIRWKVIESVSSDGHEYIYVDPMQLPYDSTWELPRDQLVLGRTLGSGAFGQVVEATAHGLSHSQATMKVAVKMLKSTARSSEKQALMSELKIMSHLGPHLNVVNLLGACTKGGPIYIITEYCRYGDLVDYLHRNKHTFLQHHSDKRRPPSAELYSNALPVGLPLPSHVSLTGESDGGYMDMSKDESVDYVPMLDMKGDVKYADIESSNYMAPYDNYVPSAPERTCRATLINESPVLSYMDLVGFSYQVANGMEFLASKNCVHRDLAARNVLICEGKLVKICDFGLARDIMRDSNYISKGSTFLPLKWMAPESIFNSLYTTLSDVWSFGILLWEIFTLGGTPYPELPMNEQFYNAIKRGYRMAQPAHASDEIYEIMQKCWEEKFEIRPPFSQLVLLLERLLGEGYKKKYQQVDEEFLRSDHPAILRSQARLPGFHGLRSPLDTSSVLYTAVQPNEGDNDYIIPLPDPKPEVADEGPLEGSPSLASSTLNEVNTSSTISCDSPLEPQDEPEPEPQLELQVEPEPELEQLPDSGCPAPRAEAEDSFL
Hepatocyte growth factor receptor (Homo sapiens), sequence (P08581 whole entry): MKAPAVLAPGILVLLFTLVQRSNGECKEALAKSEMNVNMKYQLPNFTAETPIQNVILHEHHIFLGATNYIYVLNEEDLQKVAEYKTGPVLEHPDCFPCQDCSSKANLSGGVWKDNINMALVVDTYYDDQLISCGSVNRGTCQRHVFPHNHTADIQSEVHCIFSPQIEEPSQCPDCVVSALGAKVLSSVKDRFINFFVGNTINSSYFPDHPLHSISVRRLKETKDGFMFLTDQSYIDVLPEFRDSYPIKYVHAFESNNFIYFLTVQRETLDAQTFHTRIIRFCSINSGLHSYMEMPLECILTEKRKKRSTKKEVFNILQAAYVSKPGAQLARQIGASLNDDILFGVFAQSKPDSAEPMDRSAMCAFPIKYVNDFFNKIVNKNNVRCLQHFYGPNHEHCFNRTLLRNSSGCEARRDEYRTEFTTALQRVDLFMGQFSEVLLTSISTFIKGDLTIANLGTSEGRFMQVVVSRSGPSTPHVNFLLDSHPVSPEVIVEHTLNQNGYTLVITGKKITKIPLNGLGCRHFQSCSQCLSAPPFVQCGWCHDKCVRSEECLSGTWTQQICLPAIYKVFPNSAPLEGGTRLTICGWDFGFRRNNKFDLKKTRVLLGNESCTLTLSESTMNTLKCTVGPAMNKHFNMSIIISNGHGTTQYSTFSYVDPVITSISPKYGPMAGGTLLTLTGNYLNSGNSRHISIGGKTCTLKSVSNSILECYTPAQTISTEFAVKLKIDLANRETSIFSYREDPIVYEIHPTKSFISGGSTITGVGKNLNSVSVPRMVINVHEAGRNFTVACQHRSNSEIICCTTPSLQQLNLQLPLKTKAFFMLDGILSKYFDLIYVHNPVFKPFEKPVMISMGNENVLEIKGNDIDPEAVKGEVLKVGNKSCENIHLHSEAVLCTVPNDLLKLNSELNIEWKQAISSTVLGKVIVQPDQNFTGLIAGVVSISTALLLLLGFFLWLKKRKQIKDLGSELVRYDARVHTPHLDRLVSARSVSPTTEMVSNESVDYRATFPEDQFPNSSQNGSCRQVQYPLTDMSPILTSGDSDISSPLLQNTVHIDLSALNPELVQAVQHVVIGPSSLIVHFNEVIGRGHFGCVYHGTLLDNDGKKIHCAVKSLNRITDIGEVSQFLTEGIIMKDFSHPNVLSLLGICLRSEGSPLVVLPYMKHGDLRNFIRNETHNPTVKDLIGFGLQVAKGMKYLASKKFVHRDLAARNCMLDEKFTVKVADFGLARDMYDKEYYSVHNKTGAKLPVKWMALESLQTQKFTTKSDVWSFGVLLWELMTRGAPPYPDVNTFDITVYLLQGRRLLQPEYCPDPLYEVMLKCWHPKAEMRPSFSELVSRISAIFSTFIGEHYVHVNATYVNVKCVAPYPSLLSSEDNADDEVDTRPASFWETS
3-phosphoinositide-dependent protein kinase 1 (PDPK1) (Homo sapiens), sequence (O15530 whole entry, looked up): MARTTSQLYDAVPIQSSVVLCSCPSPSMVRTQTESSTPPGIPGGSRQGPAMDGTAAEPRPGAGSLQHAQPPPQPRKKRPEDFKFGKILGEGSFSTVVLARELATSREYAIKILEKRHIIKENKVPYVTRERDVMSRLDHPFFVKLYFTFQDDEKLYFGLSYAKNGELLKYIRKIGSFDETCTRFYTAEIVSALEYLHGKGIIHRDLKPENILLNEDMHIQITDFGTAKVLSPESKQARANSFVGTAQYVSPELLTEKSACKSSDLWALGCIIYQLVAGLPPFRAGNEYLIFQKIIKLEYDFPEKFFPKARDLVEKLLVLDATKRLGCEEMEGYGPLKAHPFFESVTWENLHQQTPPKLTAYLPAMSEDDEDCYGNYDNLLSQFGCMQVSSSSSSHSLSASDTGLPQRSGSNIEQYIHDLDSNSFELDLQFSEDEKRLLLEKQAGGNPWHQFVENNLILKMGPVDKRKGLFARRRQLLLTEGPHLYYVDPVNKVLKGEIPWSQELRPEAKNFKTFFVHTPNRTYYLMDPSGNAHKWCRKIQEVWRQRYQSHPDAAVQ

One may read the half-life as how long it takes for the measured level to halve. High values mean slow decline, low ones rapid decline. A word on the IC50: it is the point on the concentration scale where inhibition reaches its midpoint. A high value points to weaker potency. In general, EC50 refers to the concentration at which the effect is half-maximal. Read a low EC50 as an effect from little substance. `CC(=O)n1cc(Nc2ccc(I)cc2F)c(C(=O)O)c1`: the results for the half-life in series [1] and in series [3] were 29 min and 20 min, respectively. Besides, the IC50 in [2] was 220 nM. The same compound yielded a 50% effective concentration (EC50) in the series on COLO 205 of over 50000 nM.
Regarding `CC(=O)c1cc(C(=O)N2CC[C@@H](O)C2)c(Nc2ccc(I)cc2F)n1C`, the inhibition entry in [4], in series [5], in [6], in [7], in series [8] and in series [9] was “inactive” in each case. Besides, the inhibition result in [10], in [11], in series [12], in series [13], in series [14] and in series [15] was “inactive” each time. The inhibition result in series [16], in series [17], in series [18], in series [19], in series [20] and in [21] was “inactive” throughout. The EC50 came out at 127 nM in the series on A-375 and 84 nM with COLO 205. The values for the half-life in [1] and in [3] were 14 min and 9 min, respectively. 13 nM corresponded to half-maximal inhibition in [2] (IC50).
For the compound `CC(=O)c1c(Cl)c(C(=O)NOC[C@@H](O)CO)c(Nc2ccc(I)cc2F)n1C`, the EC50 turned out to be 29 nM with A-375 and 18 nM in the series with COLO 205. Further, the half-life in [1] was found to be 38 min; in series [3], 30 min. In addition, the IC50 in [2] was 13 nM.
Consider `CC(=O)c1c(Cl)c(C(=O)NOCCO)c(Nc2ccc(I)cc2F)n1C`, for which the EC50 came to 28 nM in the series with A-375 and 7 nM in the series on COLO 205. In addition, the half-life in [1] is 7 min; in series [3], 6 min. This compound displayed a half-maximal inhibitory concentration (IC50) in series [2] of 18 nM.
For `CC(=O)c1cc(C(=O)N2CC(O)C2)c(Nc2ccc(I)cc2F)n1C`, the inhibition entry in series [4], in series [5], in series [6], in series [7], in [8] and in series [9] was “inactive” throughout. For the same compound, the inhibition entry in series [10], in series [11], in series [12], in series [13], in series [14] and in series [15] was “inactive” throughout. The inhibition result in [16], in series [17], in [18], in series [19], in series [20] and in series [21] was “inactive” in each case. Moreover, the EC50 is 97 nM in the series on A-375 and 32 nM in the series on COLO 205. Also, the results for the half-life in series [1] and in [3] were 15 min and 13 min, respectively. The compound also yielded an IC50 in series [2] of 30 nM.
In the case of `CC(=O)c1cc(C(=O)NOC(CO)CO)c(Nc2ccc(I)cc2F)n1C`, the concentration for a half-maximal effect (EC50) turned out to be 33 nM in the series with A-375 and 20 nM in the series on COLO 205. In addition, the values for the half-life in series [1] and in series [3] were 90 min and 16 min, respectively. In addition, the IC50 in [2] was determined as 19 nM.
For `CC(=O)n1cc(C(=O)NOCCO)c(Nc2ccc(I)cc2F)c1C`, the half-life in series [1] is 8 min; in [3], 2 min. The concentration for half-maximal inhibition (IC50) in series [2] was found to be 20 nM. Further, in the series with COLO 205, a half-maximal effect (EC50) was put at 10000 nM.
For `CC(=O)n1cc(C(=O)O)c(Nc2ccc(I)cc2F)c1C`, the values for the half-life in series [1] and in series [3] were 29 min and 21 min, respectively. This compound also displayed a half-inhibitory concentration (IC50) in series [2] of 72 nM. The compound further returned an EC50 in the series on COLO 205 of 21000 nM.
For `CC(=O)c1cc(C(=O)NOCCCO)c(Nc2ccc(I)cc2F)n1C`, the 50% effective concentration (EC50) came to 176 nM in the series on A-375 and 104 nM with COLO 205. In addition, the half-life was found to be 43 min in series [1] and 13 min in series [3]. The compound further displayed a concentration for half-maximal inhibition (IC50) in series [2] of 46 nM.
In the same order, the values of `CC(=O)c1c(F)c(C(=O)NOC[C@H](O)CO)c(Nc2ccc(I)cc2F)n1C` are 72 nM, 45 nM, 107 min, 28 min and 29 nM.
`CC(=O)c1cc(C(=O)NOC[C@@H](O)CO)c(Nc2ccc(I)cc2F)n1C`: the EC50 with A-375 came to 17 nM; in the series on COLO 205, 11 nM. Besides, the half-life in series [1] came to 150 min; in series [3] it was 68 min. The same compound came in with a 50% inhibitory concentration (IC50) in [2] of 11 nM.
Regarding `CC(=O)c1c(F)c(C(=O)NOC[C@@H](O)CO)c(Nc2ccc(I)cc2F)n1C`, the EC50 came out at 48 nM with A-375 and 58 nM in the series with COLO 205. The values for the half-life in series [1] and in series [3] were 115 min and 49 min, respectively. This compound also yielded a half-maximal inhibitory concentration (IC50) in series [2] of 19 nM.
For `CC(=O)c1cc(C(=O)NCCCO)c(Nc2ccc(I)cc2F)n1C`, the EC50 in the series with A-375 came out at 313 nM; in the series on COLO 205, 128 nM. The half-life is 95 min in series [1] and 10 min in series [3]. The same compound showed an IC50 in [2] of 90 nM.
With `CC(=O)n1cc(Nc2ccc(I)cc2F)c(C(=O)NOCCO)c1`, the half-life came out at 3 min in series [1] and 6 min in series [3]. Besides, in [2], half-maximal inhibition (IC50) was put at 11 nM. In the series with COLO 205, this compound showed a concentration for a half-maximal effect (EC50) of 3100 nM.
As to `CC(=O)c1cc(C(=O)O)c(Nc2ccc(I)cc2F)n1C`, the EC50 was 2650 nM in the series on A-375 and 7100 nM in the series with COLO 205. For the same compound, the half-life in [1] worked out at 123 min; in series [3], 7 min. In addition, in [2], it took 42 nM to reach half-maximal inhibition (IC50).

For the origin of these results see ChEMBL document CHEMBL1177801, “Structure-based design and synthesis of pyrrole derivatives as MEK inhibitors” (Bioorg Med Chem Lett, 2010).
